Key:
Progesterone receptor = target: T1, Progesterone receptor (Homo sapiens, UniProt P06401); assay: Binding affinity to progesterone receptor by fluorescence polarization assay
T1 sequence (P06401 whole entry): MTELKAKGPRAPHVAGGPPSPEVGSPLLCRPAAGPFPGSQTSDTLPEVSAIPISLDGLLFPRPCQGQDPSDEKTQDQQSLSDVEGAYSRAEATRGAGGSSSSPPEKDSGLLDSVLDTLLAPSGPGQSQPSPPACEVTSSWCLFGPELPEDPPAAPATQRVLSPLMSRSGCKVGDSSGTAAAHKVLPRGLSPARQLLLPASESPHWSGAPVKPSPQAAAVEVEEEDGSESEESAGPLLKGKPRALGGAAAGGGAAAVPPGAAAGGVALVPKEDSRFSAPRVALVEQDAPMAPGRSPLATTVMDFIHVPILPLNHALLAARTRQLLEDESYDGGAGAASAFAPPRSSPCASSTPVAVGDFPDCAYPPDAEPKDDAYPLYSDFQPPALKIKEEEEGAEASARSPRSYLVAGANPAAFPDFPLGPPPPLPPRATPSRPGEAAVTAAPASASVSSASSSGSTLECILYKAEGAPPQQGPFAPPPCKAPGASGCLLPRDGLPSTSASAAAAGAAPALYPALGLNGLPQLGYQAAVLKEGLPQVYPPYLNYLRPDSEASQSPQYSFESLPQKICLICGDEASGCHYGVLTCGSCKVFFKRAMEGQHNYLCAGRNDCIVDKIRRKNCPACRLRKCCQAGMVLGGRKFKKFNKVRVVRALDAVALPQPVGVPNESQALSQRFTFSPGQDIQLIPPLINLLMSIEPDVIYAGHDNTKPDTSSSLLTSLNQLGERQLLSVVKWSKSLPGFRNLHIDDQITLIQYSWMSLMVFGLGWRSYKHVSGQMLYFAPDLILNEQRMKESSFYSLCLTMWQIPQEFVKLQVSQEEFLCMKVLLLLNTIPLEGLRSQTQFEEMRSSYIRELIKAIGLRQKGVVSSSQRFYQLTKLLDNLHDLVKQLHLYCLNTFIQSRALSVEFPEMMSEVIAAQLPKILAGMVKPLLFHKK
Method in brief: (§1)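 Fluorescence polarization competition of test compound against a fluorescently labelled ligand for binding to full-length receptor or its ligand-binding domain.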

Androgen receptor = target: T2, Androgen receptor (Homo sapiens, UniProt P10275); assay: Binding affinity to androgen receptor by fluorescence polarization assay; method in brief: as §1
T2 sequence (P10275 whole entry): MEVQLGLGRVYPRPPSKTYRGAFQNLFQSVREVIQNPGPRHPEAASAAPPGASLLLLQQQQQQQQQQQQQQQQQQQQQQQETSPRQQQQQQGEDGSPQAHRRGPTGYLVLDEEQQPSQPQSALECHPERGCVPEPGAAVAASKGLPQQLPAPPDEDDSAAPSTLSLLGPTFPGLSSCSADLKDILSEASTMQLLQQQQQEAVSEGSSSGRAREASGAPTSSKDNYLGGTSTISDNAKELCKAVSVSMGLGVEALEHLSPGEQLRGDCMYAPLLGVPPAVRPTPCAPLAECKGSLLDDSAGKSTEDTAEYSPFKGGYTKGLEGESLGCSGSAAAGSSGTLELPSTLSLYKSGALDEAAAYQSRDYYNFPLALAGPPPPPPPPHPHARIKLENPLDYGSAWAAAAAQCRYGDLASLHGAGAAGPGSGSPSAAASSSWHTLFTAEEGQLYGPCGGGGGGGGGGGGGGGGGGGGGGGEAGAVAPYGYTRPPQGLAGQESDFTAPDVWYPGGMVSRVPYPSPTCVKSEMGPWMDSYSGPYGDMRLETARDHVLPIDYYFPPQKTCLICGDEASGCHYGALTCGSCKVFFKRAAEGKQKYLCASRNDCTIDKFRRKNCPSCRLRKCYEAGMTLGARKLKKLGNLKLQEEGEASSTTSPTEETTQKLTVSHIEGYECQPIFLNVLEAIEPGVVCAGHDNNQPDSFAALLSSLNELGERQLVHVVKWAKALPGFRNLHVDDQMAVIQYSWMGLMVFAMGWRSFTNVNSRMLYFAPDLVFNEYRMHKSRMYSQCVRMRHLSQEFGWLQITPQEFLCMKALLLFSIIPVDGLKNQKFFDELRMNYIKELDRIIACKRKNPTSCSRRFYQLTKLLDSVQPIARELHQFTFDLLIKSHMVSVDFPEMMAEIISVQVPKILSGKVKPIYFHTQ

Glucocorticoid receptor [1] = target: T3, Glucocorticoid receptor (Homo sapiens, UniProt P04150); assay: Displacement of GS-red from GRapha by fluorescence polarization assay
T3 sequence (P04150 whole entry): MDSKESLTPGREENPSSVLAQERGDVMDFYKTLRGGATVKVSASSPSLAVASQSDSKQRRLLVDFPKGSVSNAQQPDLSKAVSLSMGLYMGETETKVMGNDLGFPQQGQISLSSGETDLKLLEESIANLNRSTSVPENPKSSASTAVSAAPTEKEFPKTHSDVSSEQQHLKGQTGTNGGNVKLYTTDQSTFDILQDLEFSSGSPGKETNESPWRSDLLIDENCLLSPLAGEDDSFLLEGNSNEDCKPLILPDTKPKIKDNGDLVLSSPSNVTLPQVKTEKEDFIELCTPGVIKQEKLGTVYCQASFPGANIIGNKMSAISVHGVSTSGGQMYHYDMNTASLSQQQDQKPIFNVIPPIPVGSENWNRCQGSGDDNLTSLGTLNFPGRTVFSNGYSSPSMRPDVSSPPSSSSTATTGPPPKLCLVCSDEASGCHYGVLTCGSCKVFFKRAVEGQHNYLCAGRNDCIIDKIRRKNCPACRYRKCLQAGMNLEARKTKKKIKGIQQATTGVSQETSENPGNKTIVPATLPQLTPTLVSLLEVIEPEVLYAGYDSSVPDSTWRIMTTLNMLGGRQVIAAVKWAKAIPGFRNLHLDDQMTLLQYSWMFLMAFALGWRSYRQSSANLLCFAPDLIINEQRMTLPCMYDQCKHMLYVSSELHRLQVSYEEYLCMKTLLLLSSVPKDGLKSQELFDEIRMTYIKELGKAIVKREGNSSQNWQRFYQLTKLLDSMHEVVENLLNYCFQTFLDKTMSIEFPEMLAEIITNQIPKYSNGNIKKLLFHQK

Glucocorticoid receptor [2] = target: T3, Glucocorticoid receptor; assay: Transrepression activity of glucocorticoid receptor in human A549 cells expressing AP-1 assessed as inhibition of PMA-induced AP-1 activity by luciferase reporter gene assay; type: cell-based
[3] = target: T4, Glucocorticoid receptor (Homo sapiens) (UniProt P04150); assay: Transrepression activity of glucocorticoid receptor in human A549 cells expressing AP-1 assessed as inhibition of PMA-induced AP-1 activity by luciferase reporter gene assay relative to Dexamethasone; type: cell-based
T4 sequence (whole entry): T3 sequence (P04150 whole entry)
Method in brief: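 Human A549 lung epithelial cells stably transfected with a 5×AP-1 response element luciferase reporter. AP-1 was induced with PMA (15 ng/mL), and inhibition was read as decreased luciferase.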

Glucocorticoid receptor [4] = target: T3, Glucocorticoid receptor; assay: Transactivation activity of glucocorticoid receptor ligand binding domain expressed in human NP-1 Hela cells co-expressing GAL4 DNA binding domain by luciferase reporter gene assay; type: cell-based
Glucocorticoid receptor [5] = target: T3, Glucocorticoid receptor; assay: Transrepression activity of glucocorticoid receptor in human A549 cells assessed as inhibition of IL1beta-stimulated NFkappaB-dependent E-selectin transcription by luciferase reporter gene assay; type: cell-based
[6] = target: T4, Glucocorticoid receptor (Homo sapiens); assay: Transrepression activity of glucocorticoid receptor in human A549 cells assessed as inhibition of IL1beta-stimulated NFkappaB-dependent E-selectin transcription by luciferase reporter gene assay relative to Dexamethasone; type: cell-based
Glucocorticoid receptor [7] = target: T3, Glucocorticoid receptor; assay: Transactivation activity at glucocorticoid receptor in human 13D3/Huh7 cells assessed as induction of tyrosine aminotransferase activity after 24 hrs; type: cell-based, Huh-7
[8] = target: T4, Glucocorticoid receptor (Homo sapiens); assay: Transactivation activity at glucocorticoid receptor in human 13D3/Huh7 cells assessed as induction of tyrosine aminotransferase activity after 24 hrs relative to Dexamethasone; type: cell-based; details: Huh-7
Method in brief: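 Human 13D3/Huh7 hepatoma cells, 20 K/well, were incubated overnight at 37 °C/5% CO2. They were then treated overnight with compounds in assay medium containing 20 μM forskolin. The reaction was stopped with KOH and A340 read. Results are % activation, with EC50 derived.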

[9] = target: T4, Glucocorticoid receptor (Homo sapiens); assay: Transactivation activity of glucocorticoid receptor ligand binding domain expressed in human NP-1 Hela cells co-expressing GAL4 DNA binding domain by luciferase reporter gene assay relative to Dexamethasone; type: cell-based
Method in brief: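 HeLa NP-1 cells stably carrying a GAL4 DBD–human GR LBD chimera with a GAL4 luciferase reporter. Agonist activity was read as increased luciferase activity.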

Ki (Progesterone receptor) [nM] | Ki (Androgen receptor) [nM] | Ki (Glucocorticoid receptor [1]) [nM] | EC50 (Glucocorticoid receptor [2]) [nM] | Efficacy [3] [%] | EC50 (Glucocorticoid receptor [4]) [nM] | EC50 (Glucocorticoid receptor [5]) [nM] | Efficacy [6] [%] | EC50 (Glucocorticoid receptor [7]) [nM] | Efficacy [8] [%] | Efficacy [9] [%] | SMILES
144 | > 3000 | 0.9 | 506 | 74 | > 10000 | 206 | 48 | > 5000 | 16 |  | CC(C)(C(=O)Nc1nccs1)[C@@H](c1ccccc1)c1ccc(O)c(C#N)c1
 |  |  | > 10000 |  | > 10000 |  |  | > 10000 |  |  | CC(C)(C(=O)Nc1nccs1)[C@H](c1ccccc1)c1ccc(O)cc1
140 | > 4000 |  |  |  |  |  |  |  |  |  | Cc1cc([C@H](c2ccccc2)C(C)(C)C(=O)Nc2nncs2)ccc1O
 |  | 6 | > 5000 |  | > 10000 | > 5000 |  |  |  |  | CC(C)(C(=O)Nc1nncs1)C1c2ccccc2Oc2ccccc21
 |  | 2.5 | 61.4 | 63 | 863 | 125 | 50 | 2580 | 20 | 14 | CC(C)(C(=O)Nc1nccs1)C(c1ccccc1)c1ccc(O)cc1 (racemic)
 |  | 0.6 | 51.1 | 77 | 216 | 37.7 | 63 | 197 | 41 | 39 | CC(C)(C(=O)Nc1nccs1)C(c1ccccc1)c1ccc(O)c(F)c1 (racemic)
 |  | 4.6 | > 10000 | 16 | > 10000 | > 5000 | 12 | > 5000 |  |  | CC(C)(C(=O)Nc1nccs1)[C@H](c1ccccc1)c1ccc(O)c(F)c1
 |  | 7.3 | > 10000 |  | > 10000 | > 5000 | 16 | 2320 |  |  | CC(=O)c1cc([C@H](c2ccccc2)C(C)(C)C(=O)Nc2nccs2)ccc1O
 |  | 58.7 | > 5000 |  | > 10000 | > 5000 |  |  |  |  | CC(C)(C(=O)Nc1nncs1)[C@@H]1c2ccccc2Oc2cc(O)ccc21
 |  | 0.4 | 12.7 | 87 | 67.2 | 6.2 | 75 | 46.5 | 57 | 54 | CC(C)(C(=O)Nc1nncs1)[C@@H](c1ccccc1)c1ccc(O)c(Br)c1

— ChEMBL document CHEMBL1799968, “Dimethyl-diphenyl-propanamide derivatives as nonsteroidal dissociated glucocorticoid receptor agonists” (J Med Chem, 2010)
